A short description of series [1]: Cytotoxicity against human SH-SY5Y cells after 72 hrs by MTT assay. The format is functional, cell-based. The gist of the method:
(§1)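 Cells cultured in DMEM or RPMI 1640 with 10% FBS. Seeded at about 2 × 10^3 per well and grown 24 h at 37 °C, 5% CO2. Compounds added at final 0.1–1000 uM for 72 h, 5 wells per concentration. MTT added for 4 h at 37 °C, then lysis overnight. Absorbance read at 570 nm against a 650 nm reference; IC50 calculated.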

The nature of series [2]: Cytotoxicity against human HepG2 cells after 72 hrs by MTT assay. In kind it is functional, cell-based. The following applies: HepG2, 72 h. The procedure, abridged:
as §1

Series [3] is described as follows: Cytotoxicity against human A549 cells after 72 hrs by MTT assay. In kind it is functional, cell-based. The following applies: A549, 72 h. The gist of the method:
as §1

The nature of series [4]: Cytotoxicity against human GES-1 cells assessed as reduction in cell viability after 72 hrs by MTT assay. In kind it is toxicity, cell-based, GES1. The gist of the method:
as §1

Series [5] in a line: Cytotoxicity against human MCF7 cells after 72 hrs by MTT assay. In kind it is functional, cell-based. The conditions noted are these: MCF7, 72 h. The procedure, abridged:
as §1

Series [6] is described as follows: Cytotoxicity against human DU145 cells after 72 hrs by MTT assay. The format is functional, cell-based. The following applies: DU-145, 72 h. The gist of the method:
as §1

A short description of series [7]: Antitumor activity against human HepG2 cells xenografted in nude mouse assessed as tumor growth inhibition at 20 mg/kg, ip administered every day for 15 times measured from day 12 to 26. More on the design: scale not given: the % may be the effect or the level left. The format is functional. The procedure, abridged: (§2)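 Female nude mice given 5 × 10^6 HepG-2 cells subcutaneously in the left flank. Randomized, n = 5 per group. Daily i.p. injection for 15 times, with saline as vehicle control. Tumor length and width recorded every other day; volume taken as 1/2·length·width² once tumors reached 130–160 mm3. Result is tumor growth inhibition versus the saline group.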

Series [8] can be described thus: Antitumor activity against human HepG2 cells xenografted in nude mouse assessed as tumor growth inhibition at 10 mg/kg, ip administered every day for 15 times measured from day 12 to 26. Details: scale not given: the % may be the effect or the level left. In kind it is functional. The gist of the method:
as §2

For series [9], the system named is Mus musculus. As to the kind of experiment: Toxicity in nude mouse xenografted with human HepG2 cells assessed as body weight change at 10 mg/kg, ip administered every day for 15 times measured from day 12 to 26. In kind it is organism-based. The conditions noted are these: in vivo. The gist of the method: (§3)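 Same subcutaneous HepG-2 xenograft in female nude mice (5 × 10^6 cells, left flank). n = 5 per group, daily i.p. dosing for 15 times, saline control. Body weight of each mouse recorded every other day during therapy and followed after treatment stopped. Treated versus untreated compared by p value over days 12–26.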

Series [10] has as its system Mus musculus. As to the kind of experiment: Toxicity in nude mouse xenografted with human HepG2 cells assessed as body weight change at 20 mg/kg, ip administered every day for 15 times measured from day 12 to 26. The format is organism-based. The conditions noted are these: in vivo. The procedure, abridged:
as §3

In series [11] the test system is HepG2. As to the kind of experiment: Induction of apoptosis in human HepG2 cells assessed as viable cells at 6 uM after 24 hrs by Annexin V-FITC/propidium iodide staining based flow cytometric analysis analysis (reference value: 90.7 %). The conditions noted are these: HepG2, 24 h, read-out: Activity. In kind it is functional.
Series [12] relates to HepG2. As to the kind of experiment: Induction of apoptosis in human HepG2 cells assessed as early apoptotic cells at 6 uM after 24 hrs by Annexin V-FITC/propidium iodide staining based flow cytometric analysis analysis (reference value: 1.60 %). In kind it is functional.
Series [13] concerns HepG2. As to the kind of experiment: Induction of apoptosis in human HepG2 cells assessed as late apoptotic cells at 6 uM after 24 hrs by Annexin V-FITC/propidium iodide staining based flow cytometric analysis analysis (reference value: 5.93 %). The format is functional.
Series [14] relates to HepG2. As to the kind of experiment: Induction of apoptosis in human HepG2 cells assessed as necrotic cells at 2 uM after 24 hrs by Annexin V-FITC/propidium iodide staining based flow cytometric analysis analysis (reference value: 1.74 %). In kind it is functional.
The subject of series [15] is HepG2. As to the kind of experiment: Induction of apoptosis in human HepG2 cells assessed as necrotic cells at 6 uM after 24 hrs by Annexin V-FITC/propidium iodide staining based flow cytometric analysis analysis (reference value: 1.74 %). The format is functional.
Series [16] relates to HepG2. As to the kind of experiment: Induction of apoptosis in human HepG2 cells assessed as late apoptotic cells at 4 uM after 24 hrs by Annexin V-FITC/propidium iodide staining based flow cytometric analysis analysis (reference value: 5.93 %). The format is functional.
The test system of series [17] is HepG2. As to the kind of experiment: Induction of apoptosis in human HepG2 cells assessed as viable cells at 4 uM after 24 hrs by Annexin V-FITC/propidium iodide staining based flow cytometric analysis analysis (reference value: 90.7 %). The following applies: HepG2, 24 h, read-out: Activity. In kind it is functional.
The test system of series [18] is HepG2. As to the kind of experiment: Induction of apoptosis in human HepG2 cells assessed as late apoptotic cells at 2 uM after 24 hrs by Annexin V-FITC/propidium iodide staining based flow cytometric analysis analysis (reference value: 5.93 %). The format is functional.
Series [19] relates to HepG2. As to the kind of experiment: Induction of apoptosis in human HepG2 cells assessed as early apoptotic cells at 4 uM after 24 hrs by Annexin V-FITC/propidium iodide staining based flow cytometric analysis analysis (reference value: 1.60 %). In kind it is functional.
For series [20], the system named is Mus musculus. As to the kind of experiment: Toxicity in nude mouse xenografted with human HepG2 cells assessed as body weight change at 10 and 20 mg/kg, ip administered every day for 15 days and measured treatment cessation. The conditions noted are these: in vivo, 360 h. In kind it is organism-based. The procedure, abridged:
as §3

The nature of series [21]: Cell cycle arrest in human HepG2 cells assessed as accumulation at G1 phase at 1 to 3 uM after 24 hrs by propidium iodide staining-based flow cytometric analysis. The format is functional. The procedure, abridged: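 HepG2 cells exposed 24 h, then trypsinized, washed in ice-cold PBS and fixed in ice-cold 70% ethanol for at least 24 h. Resuspended in 0.4 mL PBS with RNase A (1 mg/ml stock) and PI (500 ug/ml stock) for 30 min at 4 °C in the dark. Cycle distribution (G1, S, G2/M percentages) read by flow cytometry.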

Series [22] has as its system HepG2. As to the kind of experiment: Induction of apoptosis in human HepG2 cells assessed as viable cells at 2 uM after 24 hrs by Annexin V-FITC/propidium iodide staining based flow cytometric analysis analysis (reference value: 90.7 %). In kind it is functional. The conditions noted are these: HepG2, 24 h, read-out: Activity.
For series [23], the system named is HepG2. As to the kind of experiment: Induction of apoptosis in human HepG2 cells assessed as necrotic cells at 4 uM after 24 hrs by Annexin V-FITC/propidium iodide staining based flow cytometric analysis analysis (reference value: 1.74 %). The format is functional.
Series [24] has as its system HepG2. As to the kind of experiment: Induction of apoptosis in human HepG2 cells assessed as early apoptotic cells at 2 uM after 24 hrs by Annexin V-FITC/propidium iodide staining based flow cytometric analysis analysis (reference value: 1.60 %). In kind it is functional.

Active and inactive are the calls of the source. The calls are words filed in the database; no cut-off is given here.

Turning to `CC1CCN(Cc2cc(Nc3ccc(N(CCCl)CCCl)cc3)n3ncc(C#N)c3n2)CC1`, the IC50 in [1] stood at 19.2 µM; in series [2] it was 23.6 µM; in series [3], 18.3 µM; in [5], 82.9 µM; in series [6], 43.4 µM. The IC50 at 72 h in series [4] was 17.5 µM.

Turning to `CCN1CCN(Cc2cc(Nc3ccc(N(CCCl)CCCl)cc3)n3ncc(C#N)c3n2)CC1`, the IC50 in series [1] came out at 8.4 µM; in [2] it was 10.7 µM; in [3] it was 14.8 µM; in [5] it was 13.8 µM; in series [6], 21.7 µM. Also, the IC50 at 72 h in series [4] was 13.5 µM.

As to `N#Cc1cnn2c(Nc3ccc(N(CCCl)CCCl)cc3)cc(CN3CCCC3)nc12`, the half-inhibitory concentration (IC50) stood at 9.17 µM in series [1]; 5.54 µM in [2]; 9.84 µM in series [3]; 12.4 µM in series [5]; 27.2 µM in series [6]. Besides, the IC50 at 72 h in series [4] was 13.7 µM.

Regarding `CN(C)C1CCN(Cc2cc(Nc3ccc(N(CCCl)CCCl)cc3)n3ncc(C#N)c3n2)CC1`, the IC50 turned out to be 7.86 µM in series [1]; 4.01 µM in series [2]; 5.12 µM in series [3]; 12.4 µM in series [5]; 7.67 µM in [6]. Also, the IC50 at 72 h in series [4] stood at 11.1 µM.

Take `CNC(=O)c1cc(Oc2ccc(NC(=O)Nc3ccc(Cl)c(C(F)(F)F)c3)cc2)ccn1` [SORAFENIB]: the half-maximal inhibitory concentration (IC50) in series [1] worked out at 27.7 µM; in series [3] it was 19.5 µM. The IC50 at 72 h in [4] was 10.7 µM. For the same compound, the Activity in series [7] is listed as 54.93%; in series [8], 47.9%.

Take `CN1CCN(Cc2cc(Nc3ccc(N(CCCl)CCCl)cc3)n3ncc(C#N)c3n2)CC1`: the IC50 in series [1] was determined as 7.42 µM; in series [2], 2.92 µM; in series [3], 8.9 µM; in series [5] it was 12.2 µM; in series [6], 23.6 µM. Moreover, the IC50 at 72 h in [4] was found to be 8.29 µM.

On to `CN(C)Cc1cc(Nc2ccc(N(CCCl)CCCl)cc2)n2ncc(C#N)c2n1`, for which the IC50 was determined as 8.68 µM in [1]; 3.16 µM in series [2]; 6.22 µM in [3]; 6.53 µM in [5]; 18.9 µM in series [6]. For the same compound, the IC50 at 72 h in series [4] is 11 µM.

For the compound `O=P1(N(CCCl)CCCl)NCCCO1` (centres undefined) [CYCLOPHOSPHAMIDE ANHYDROUS], the Activity came to 7.04% in the series with Mus musculus [9], 51.48% in series [7], 42.11% in series [8] and 10.63% with Mus musculus [10].

Take `N#Cc1cnn2c(Nc3ccc(N(CCCl)CCCl)cc3)cc(CN3CCC(N4CCCCC4)CC3)nc12`: the viability at 6 µM in the series on HepG2 [11] came out at 57.3%. Further, the Activity was found to be 5.56% with HepG2 [12]; 29.5% in the series on HepG2 [13]; 3.39% in the series on HepG2 [14]; 7.69% in the series on HepG2 [15]; 18% with HepG2 [16]; 7.15% with Mus musculus [9]. Further, the Activity is on record as 11.9% in the series with HepG2 [18]; 3.78% in the series with HepG2 [19]; “Non-Toxic” in the series with Mus musculus [20]; 5.08% with HepG2 [23]; 58.26% in series [7]; 43.88% in series [8]. The Activity is given as 2.87% in the series on HepG2 [24] and 9.21% in the series with Mus musculus [10]. Moreover, the IC50 in [1] was 6.02 µM; in [2], 0.21 µM; in series [3], 6.13 µM; in series [5], 8.31 µM; in series [6] it was 6.82 µM. Also, in the series with HepG2 [17], the viability at 4 µM was determined as 73.2%. Also, the result in series [21] was Active. The viability at 2 µM in the series on HepG2 [22] turned out to be 81.8%. Moreover, the IC50 at 72 h in [4] turned out to be 9.54 µM.

The values are drawn from ChEMBL document CHEMBL3853295, “Design and synthesis of novel pyrazolo[1,5-a]pyrimidine derivatives bearing nitrogen mustard moiety and evaluation of their antitumor activity in vitro and in vivo” (Eur J Med Chem, 2016).
